Measurements reported in ChEMBL document CHEMBL1221271, “6-Alkylquinolone-3-carboxylic acid tethered to macrolides synthesis and antimicrobial profile” (2010).
≈ marks a conversion by molar mass, not a printed value.

Assays:
Type in all cases: functional
Staphylococcus aureus [1] = test: Antimicrobial activity against macrolide, licosamide streptogramin-resistant Staphylococcus aureus 90265/97 by broth microdilution method
Summary of the method: (§1)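 MIC determined by the standard broth microdilution method; values reported in mg/L. Reference macrolide antibiotics were tested alongside as comparators.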

Staphylococcus aureus [2] = test: Antimicrobial activity against Staphylococcus aureus ATCC 13709 by broth microdilution method; summary of the method: as §1
Streptococcus pneumoniae [3] = test: Antimicrobial activity against Streptococcus pneumoniae SP030 by broth microdilution method
Summary of the method: (§2)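 Standard broth microdilution assay. Read-out is the minimum inhibitory concentration, reported in mg/L.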

Streptococcus pyogenes [4] = test: Antimicrobial activity against Streptococcus pyogenes 3565 by broth microdilution method; summary of the method: as §2
Streptococcus pneumoniae [5] = test: Antimicrobial activity against Streptococcus pneumoniae 134 GR-M by broth microdilution method; summary of the method: as §2
Streptococcus pyogenes [6] = test: Antimicrobial activity against Streptococcus pyogenes Finland 2 by broth microdilution method; summary of the method: as §1
Streptococcus pneumoniae [7] = test: Antimicrobial activity against Streptococcus pneumoniae 58 spain by broth microdilution method; summary of the method: as §2
Streptococcus pyogenes [8] = test: Antimicrobial activity against Streptococcus pyogenes 166 GR-Micro by broth microdilution method; summary of the method: as §2
Haemophilus influenzae = test: Antimicrobial activity against Haemophilus influenzae ATCC 49247 by broth microdilution method; summary of the method: as §2
Streptococcus pyogenes [9] = test: Antimicrobial activity against macrolide-resistant Streptococcus pyogenes Finland 2 by broth microdilution method; summary of the method: as §1
Staphylococcus aureus [10] = test: Antimicrobial activity against efflux-mediated macrolide-resistant Staphylococcus aureus PK1 by broth microdilution method; summary of the method: as §1

SMILES | MIC (Staphylococcus aureus [1]) [µg/mL] | MIC (Staphylococcus aureus [2]) [µg/mL] | MIC (Streptococcus pneumoniae [3]) [µg/mL] | MIC (Streptococcus pyogenes [4]) [µg/mL] | MIC (Streptococcus pneumoniae [5]) [µg/mL] | MIC (Streptococcus pyogenes [6]) [µg/mL] | MIC (Streptococcus pneumoniae [7]) [µg/mL] | MIC (Streptococcus pyogenes [8]) [µg/mL] | MIC (Haemophilus influenzae) [µg/mL] | MIC (Streptococcus pyogenes [9]) [µg/mL] | MIC (Staphylococcus aureus [10]) [µg/mL]
CCOC(=O)CCCCCOCC#Cc1ccc2c(c1)c(=O)c(C(=O)OCC)cn2CC | > 64 | > 64 | 16 (≈ 36.2 µM) | 8 (≈ 18.1 µM) | 64 (≈ 145 µM) | > 64 | 64 (≈ 145 µM) | > 64 | > 64 | > 64 | > 64
CCn1cc(C(=O)O)c(=O)c2cc(C#CCOCCCCCC(=O)O)ccc21 | > 64 | > 64 | > 64 | > 64 | > 64 | > 64 | > 64 | > 64 | > 64 | – | > 64
CCOC(=O)CCCCOCC#Cc1ccc2c(c1)c(=O)c(C(=O)OCC)cn2CC | > 64 | > 64 | > 64 | > 64 | > 64 | > 64 | > 64 | > 64 | > 64 | – | > 64
CCn1cc(C(=O)O)c(=O)c2cc(C#CCOCCCCC(=O)O)ccc21 | > 64 | > 64 | 1 (≈ 2.69 µM) | 1 (≈ 2.69 µM) | > 64 | 16 (≈ 43.1 µM) | 2 (≈ 5.39 µM) | > 64 | > 64 | 16 (≈ 43.1 µM) | > 64
CC[C@H]1OC(=O)[C@H](C)[C@@H](O[C@H]2C[C@@](C)(OC)[C@@H](OC(=O)CCCCCOCCCc3ccc4c(c3)c(=O)c(C(=O)O)cn4CC)[C@H](C)O2)[C@H](C)[C@@H](O[C@@H]2O[C@H](C)C[C@H](N(C)C)[C@H]2O)[C@](C)(O)C[C@@H](C)CN(C)[C@H](C)[C@@H](O)[C@]1(C)O | 0.25 (≈ 0.223 µM) | 0.25 (≈ 0.223 µM) | < 0.125 | < 0.125 | < 0.125 | < 0.125 | < 0.125 | < 0.125 | 0.5 (≈ 0.446 µM) | – | 0.25 (≈ 0.223 µM)
CC[C@H]1OC(=O)[C@H](C)[C@@H](O[C@H]2C[C@@](C)(OC)[C@@H](OC(=O)CCCCCOCCCc3ccc4c(c3)c(=O)c(C(=O)O)cn4CC)[C@H](C)O2)[C@H](C)[C@@H](O[C@@H]2O[C@H](C)C[C@H](N(C)C)[C@H]2O)[C@](C)(O)C[C@@H](C)CN(C)[C@H](C)[C@@H](OC)[C@]1(C)O | 2 (≈ 1.76 µM) | 1 (≈ 0.881 µM) | < 0.125 | < 0.125 | 0.5 (≈ 0.441 µM) | < 0.125 | < 0.125 | 0.5 (≈ 0.441 µM) | 1 (≈ 0.881 µM) | – | 1 (≈ 0.881 µM)
CC[C@H]1OC(=O)[C@H](C)[C@@H](O[C@H]2C[C@@](C)(OC)[C@@H](OC(=O)CCCCOCC#Cc3ccc4c(c3)c(=O)c(C(=O)O)cn4CC)[C@H](C)O2)[C@H](C)[C@@H](O[C@@H]2O[C@H](C)C[C@H](N(C)C)[C@H]2O)[C@](C)(O)C[C@@H](C)CN(C)[C@H](C)[C@@H](O)[C@]1(C)O | 4 (≈ 3.63 µM) | 0.5 (≈ 0.454 µM) | < 0.125 | < 0.125 | 0.5 (≈ 0.454 µM) | < 0.125 | < 0.125 | 1 (≈ 0.907 µM) | 1 (≈ 0.907 µM) | – | 0.5 (≈ 0.454 µM)
CC[C@H]1OC(=O)[C@H](C)[C@@H](O[C@H]2C[C@@](C)(OC)[C@@H](OC(=O)CCCCOCCCc3ccc4c(c3)c(=O)c(C(=O)O)cn4CC)[C@H](C)O2)[C@H](C)[C@@H](O[C@@H]2O[C@H](C)C[C@H](N(C)C)[C@H]2O)[C@](C)(O)C[C@@H](C)CN(C)[C@H](C)[C@@H](O)[C@]1(C)O | 4 (≈ 3.62 µM) | 0.5 (≈ 0.452 µM) | < 0.125 | < 0.125 | 0.25 (≈ 0.226 µM) | < 0.125 | < 0.125 | 0.25 (≈ 0.226 µM) | 2 (≈ 1.81 µM) | – | 0.5 (≈ 0.452 µM)
CC[C@H]1OC(=O)[C@H](C)[C@@H](O[C@H]2C[C@@](C)(OC)[C@@H](OC(=O)CCCCCOCC#Cc3ccc4c(c3)c(=O)c(C(=O)O)cn4CC)[C@H](C)O2)[C@H](C)[C@@H](O[C@@H]2O[C@H](C)C[C@H](N(C)C)[C@H]2O)[C@](C)(OC)C[C@@H](C)C(=O)[C@H](C)[C@@H](O)[C@]1(C)O | 8 (≈ 7.17 µM) | 2 (≈ 1.79 µM) | < 0.125 | < 0.125 | 4 (≈ 3.59 µM) | < 0.125 | < 0.125 | 2 (≈ 1.79 µM) | 16 (≈ 14.3 µM) | – | 2 (≈ 1.79 µM)
CC[C@H]1OC(=O)[C@H](C)[C@@H](O[C@H]2C[C@@](C)(OC)[C@@H](OC(=O)CCCCCOCCCc3ccc4c(c3)c(=O)c(C(=O)O)cn4CC)[C@H](C)O2)[C@H](C)[C@@H](O[C@@H]2O[C@H](C)C[C@H](N(C)C)[C@H]2O)[C@](C)(OC)C[C@@H](C)C(=O)[C@H](C)[C@@H](O)[C@]1(C)O | 4 (≈ 3.57 µM) | 2 (≈ 1.79 µM) | < 0.125 | < 0.125 | 1 (≈ 0.893 µM) | < 0.125 | < 0.125 | < 0.125 | 8 (≈ 7.15 µM) | – | 2 (≈ 1.79 µM)
CC[C@H]1OC(=O)[C@H](C)[C@@H](O[C@H]2C[C@@](C)(OC)[C@@H](O)[C@H](C)O2)[C@H](C)[C@@H](O[C@@H]2O[C@H](C)C[C@H](N(C)C)[C@H]2O)[C@](C)(O)C[C@@H](C)CN(C)[C@H](C)[C@@H](O)[C@]1(C)O [AZITHROMYCIN] | > 64 | 0.5 (≈ 0.668 µM) | < 0.125 | < 0.125 | > 64 | 16 (≈ 21.4 µM) | > 64 | > 64 | 1 (≈ 1.34 µM) | 16 (≈ 21.4 µM) | > 64
CC[C@H]1OC(=O)[C@H](C)[C@@H](O[C@H]2C[C@@](C)(OC)[C@@H](O)[C@H](C)O2)[C@H](C)[C@@H](O[C@@H]2O[C@H](C)C[C@H](N(C)C)[C@H]2O)[C@](C)(OC)C[C@@H](C)C(=O)[C@H](C)[C@@H](O)[C@]1(C)O [CLARITHROMYCIN] | > 64 | ≤ 0.125 | ≤ 0.125 | ≤ 0.125 | > 64 | 4 (≈ 5.35 µM) | > 64 | > 64 | 8 (≈ 10.7 µM) | 4 (≈ 5.35 µM) | 32 (≈ 42.8 µM)
CC[C@H]1OC(=O)[C@H](C)C(=O)[C@H](C)[C@@H](O[C@@H]2O[C@H](C)C[C@H](N(C)C)[C@H]2O)[C@](C)(OC)C[C@@H](C)C(=O)[C@H](C)[C@H]2N(CCCCn3cnc(-c4cccnc4)c3)C(=O)O[C@]12C [TELITHROMYCIN] | < 0.125 | 0.25 (≈ 0.308 µM) | < 0.125 | < 0.125 | 0.25 (≈ 0.308 µM) | 0.5 (≈ 0.616 µM) | 0.25 (≈ 0.308 µM) | 16 (≈ 19.7 µM) | 1 (≈ 1.23 µM) | 0.5 (≈ 0.616 µM) | 0.125 (≈ 0.154 µM)
